High-throughput results: PubChem BioAssay, The Scripps Research Institute Molecular Screening Center
CHO parental Ca: signal in parental CHO cells, OX1R antagonist counter-screen | inhibition, % at 5.6 µM | parental CHO-K1, ATP-induced calcium, Fluo-8 fluorescence | 330,000 tested, 0.63% active | AID 463079;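 active = inhibition above that plate's mean sample inhibition plus 3 SD, cut at about 26% in these data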;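 also: 0% = ATP-challenged DMSO wells and 100% = DMSO wells without ATP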
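Assay system: untransfected parental CHO cell line. Also added: ATP agonist challenge. Dosing: one dose, 5.6 µM nominal. Measured by: Fluo-8 fluorescence. Read-out: % inhibition. Benchmarks: ATP wells versus no-ATP DMSO wells. Repeats: no replicates.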
GPR7 antag: human neuropeptides B/W receptor 1 antagonism; P48145; GPR7-expressing cells, fluorescence antagonist assay; inhibition, % at 4.4 µM; 290,000 tested, 1.1% active; in the data active = inhibition above about 16%, passing the limit was not always enough;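 also: cells stimulated with the agonist NPW; 0% = agonist with vehicle and 100% = vehicle without agonist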
GalR3 antagonist: blocks the human galanin receptor 3; O60755; HEK293 GalR3-CNG cAMP membrane potential fluorescence; galR3 body fused to GalR1 C-terminus; inhibition, % at 3 µM; 360,000 tested, 0.44% active;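 active = inhibition above the screen-wide average plus 3 SD, cut at about 13% in these data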;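 also: forskolin and galanin both at EC90 stimulate the cells; cAMP rise reported by CNG channel membrane potential dye signal; 0% = forskolin plus galanin with DMSO and 100% = forskolin alone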
OX1R antag-1: antagonists of human orexin 1 receptor; inhibition, % at 5 µM; O43613; CHO/OX1R cells, Fluo-8 calcium fluorescence, orexin A; 330,000 tested, 0.43% active;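 active = inhibition above its plate's threshold, mean inhibition of all tested compounds on the plate plus 3 SD, cut at about 37% in these data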;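 also: 0% = orexin A challenge wells and 100% = SB-334867-A antagonist wells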
Target sequence (O43613 whole entry, looked up): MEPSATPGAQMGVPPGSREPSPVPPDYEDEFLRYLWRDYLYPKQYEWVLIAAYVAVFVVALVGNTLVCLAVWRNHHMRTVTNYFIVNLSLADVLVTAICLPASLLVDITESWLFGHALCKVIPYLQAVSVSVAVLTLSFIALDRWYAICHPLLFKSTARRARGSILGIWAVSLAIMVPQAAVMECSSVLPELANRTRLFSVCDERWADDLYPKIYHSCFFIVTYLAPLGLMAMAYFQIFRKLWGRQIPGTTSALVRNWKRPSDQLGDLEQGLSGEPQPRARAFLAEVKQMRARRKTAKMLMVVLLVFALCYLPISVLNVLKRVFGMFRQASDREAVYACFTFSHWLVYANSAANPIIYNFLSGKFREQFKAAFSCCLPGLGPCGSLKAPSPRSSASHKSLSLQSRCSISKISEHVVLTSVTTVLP
OX1R antag-2: OX1R (human) antagonism; O43613; OX1R-expressing cells, FRET antagonist read-out; inhibition, % at 6.6 µM; 330,000 tested, 1.8% active; AID 485270; in the data active = inhibition mostly above about 38%, no sharp cut-off; inactive = mostly below about 40%;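 also: 0% = agonist challenge alone and 100% = reference antagonist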
GPR7 antag conf: human GPR7 antagonism, confirmation assay. shares compounds with GPR7 antag. GPR7-expressing cells, calcium fluorescence antagonist mode. 2,400 tested, 52% active. inhibition, % at 4.4 µM. AID 1952; in the data active = inhibition above about 24%;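 also: stimulated with the GPR7 agonist NPW; 0% = agonist plus vehicle and 100% = vehicle alone without agonist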
MCHR1 antagonist: counter-screen for GPR7 antagonists: antagonists of human MCHR1; shares compounds with GPR7 antag; MCHR1-expressing cells, fluorescence antagonist assay; inhibition, % at 4.4 µM; 2,400 tested, 62% active; AID 2148; in the data active = inhibition above about 22%;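 also: 0% = vehicle with agonist and 100% = vehicle without agonist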
An asterisk follows results filed as active; x = no result given; ! = not confirmed by another sample. Hits are enriched below; roughly 3.1% of the tested compounds scored in any of these assays.

SMILES	CHO parental Ca	GPR7 antag	GalR3 antagonist	OX1R antag-1	OX1R antag-2	GPR7 antag conf	MCHR1 antagonist
CC(C)Cc1cc(C(=O)N2CCCC(CO)(Cc3ccc(F)cc3F)C2)n[nH]1 (configuration not stated)	-29	x	1	-29	10	x	8
Cn1c(=O)c2c(nc(NNC(=O)C(F)(F)F)n2C)n(C)c1=O	0	-8	-3	-7	7	x	x
COc1ccc(NC(=O)CN(C)CC(=O)c2[nH]c(C)c(C(C)=O)c2C)cc1	-6	x	-6	-1	6	x	x
Cc1ccc(S(=O)(=O)N2CCCCC2)cc1NC(=O)c1cc(F)c(F)c(F)c1F	-18	x	-7	-24	2	x	x
Cc1cc(C)nc(NC(=O)c2ccc(C)c([N+](=O)[O-])c2)n1	-9	-5	-3	-4	65	x	x
CCC(CC)C1C(C#N)=C(N)SC(N)=C1C#N	-5	22*	-3	-4	1	10	18
COc1ccc(NC(=O)C2CCCC2)cn1	-6	-2	-9	-5	31	x	x
Cn1c(=O)c2c(ncn2CC(COCc2ccc(Cl)cc2)OCc2ccc(Cl)cc2)n(C)c1=O (configuration not stated)	-13	0	-4	-36	18	x	x
CC(c1ccccc1C(O)(c1ccccc1)c1ccccc1)N(C)C (configuration not stated)	30*	68*	-9	32	5	92*	96*
O=[N+]([O-])c1ccc(N2CCN(Cc3ccccc3)CC2)nc1	8	22*	-5	-22	35	27*	19
COc1ccc(C2CC(c3cccc(OC)c3)n3nc(N)nc3N2)cc1 (configuration not stated)	-9	39*	1	-4	6	-3	-9
Cc1c(CCOC(=O)c2cc([N+](=O)[O-])cc([N+](=O)[O-])c2)sc[n+]1CC(=O)c1ccccc1	-23	-8	-8	-16	26	x	x
O=C(Nc1cccc(Cl)c1)OCCOC(=O)Nc1cccc(Cl)c1	x	x	-8	x	x	x	x
CC1CCN(C(=O)c2ccc(NS(=O)(=O)c3ccc4[nH]c(=O)[nH]c4c3)cc2)CC1	1	x	-2	0	12	x	x
Cc1cccc(C)c1OCC(=O)Nc1ccc2c(c1)C(=O)NC2=O	-10	32*	1	-5	30	27*	29*
Cc1ccc(-n2c(C)nn(Cc3ccc([N+](=O)[O-])cc3)c2=O)cc1	-8	-6	-4	-21	29	x	x
NC(=O)C1Cc2ccccc2CN1C(=O)c1cc(C2CC2)nn1-c1ccccc1 (configuration not stated)	-10	x	-5	-33	0	x	x
COc1ccc(OCc2nnc(SCC(=O)N3CCCC3)o2)cc1	-8	24*	-8	-26	12	-1	7
Cc1ccccc1CN1[C@@H](CC(C)C)COc2cc(Br)ccc2S1(=O)=O	x	x	-7	x	x	x	x
Cc1ccc2c(=O)n3c(nc2c1)C(Cc1ccccc1)NC(=O)c1cc(Cl)ccc1-3 (configuration not stated)	-13	x	-3	-19	1	x	x
C[C@H](CO)N1C[C@H](C)[C@@H](CN(C)C(=O)c2cccnc2)Oc2ncc(Br)cc2C1=O	x	x	1	x	x	x	x
Cc1cc(SCC(=O)N/N=C/c2ccc(O)c(O)c2O)c(C)cc1Br	-1	-10	1	4	17	x	x
Nc1ccccc1C#CC(=O)c1ccccc1	-4	37*	-9	1	2	71*	36*
O=C(NCc1ccccc1)C(c1ccc(C(F)(F)F)cc1)n1c(=O)c(-c2ccco2)nc2ccccc21 (configuration not stated)	x	x	-8	x	x	x	x
Cc1cc2nc(-c3ccco3)c(Cc3cccc(Cl)c3)n2c(C)c1Br	x	x	-1	x	x	x	x
SMILES	CHO parental Ca	GPR7 antag	GalR3 antagonist	OX1R antag-1	OX1R antag-2	GPR7 antag conf	MCHR1 antagonist
Cc1ccc2[nH]c3c(c2c1)CCc1cn[nH]c1-3	3	23*	2	-12	9	8	24*
CC(C)(C)C1=CC(CC(N)=O)(C(C)(C)C)OC1=O (configuration not stated)	x	x	-9	x	x	x	x
C=CCNc1ccccc1S(=O)(=O)NCc1ccccc1	-23	x	-4	-1	9	x	x
Cc1ccccc1OCC(O)Cn1c(=N)n(CCN2CCOCC2)c2ccccc21 (configuration not stated)	-13	33*!	-7	-33	15	21	26*
COc1cc(NC2c3ccccc3C(=O)N2Cc2ccc3c(c2)OCO3)cc(OC)c1OC (configuration not stated)	-8	26*	x	-14	14	12	20
Nc1ccc(C(=O)OCc2nc3cc4ccccc4cc3[nH]2)cc1	-8	4	-2	2	21	x	x
CSc1ccc(NC(=O)NCCCN2CCC(Cc3ccccc3)CC2)cc1	2	29*	-12	-17	-9	26*	33*
Cc1cc(N2CCCC2)nc(-c2ccccc2O)n1	0	3	-2	-18	11	x	x
Cc1ccccc1-c1ccc2c(c1)[C@@H]1C[C@H](N(C)S(=O)(=O)c3ccc(Cl)cc3)[C@H]([C@H](C)O)CN1CC2	x	x	-7	x	x	x	x
COc1ccc(Nc2sc(C(=O)c3ccc(Cl)cc3)c(N)c2C(=O)Nc2ccccc2OC)cc1	71*	71*	-3	101*	0	93*	100*
CCCCn1c(N)c(N(CCOC)C(=O)CCNC(=O)c2ccccc2Cl)c(=O)[nH]c1=O	-6	26*	1	5	8	-4	-2
COc1ccccc1NC(=S)NCc1ccco1	-6	0	-5	-9	11	x	x
CCC(=O)N1c2ccc(S(=O)(=O)N3CCN(c4ccc([N+](=O)[O-])cc4)CC3)cc2CC1C (configuration not stated)	27	36*	-3	20	24	33*	44*
O=C(Nc1ccccc1)Nc1ccc2nnsc2c1	31	33*	2	24	17	28*	62*
CN1CCN(c2ccc(Cl)cc2NC(=O)/C=C/c2cccc(F)c2)CC1	7	27*	-7	-10	0	43*	28*
Cc1ccc(NC(=O)CN2C(=O)NC(C)(c3ccc(Cl)cc3)C2=O)cc1 (configuration not stated)	4	23*	-7	-9	8	43*	29*
CCOc1ccc([N+](=O)[O-])c(N)c1	-7	28*	0	7	16	4	5
CCCCn1c(N)c(N(CC)C(=O)CSc2nnnn2-c2cc(C)ccc2C)c(=O)[nH]c1=O	-6	23*	-6	-16	-2	-9	-10
COc1ccc(C(=O)N(c2c(C)cccc2C)C(COC(C)=O)COC(C)=O)cc1	x	x	-7	x	x	x	x
Cc1cc(C)nc(N/N=C/c2ccccc2Cl)n1	-11	23*	-5	-19	8	2	8
Cc1nnc(N2C(=O)c3cccc4c([N+](=O)[O-])ccc(c34)C2=O)s1	12	28*	-7	10	42*	33*	51*
